The test system of assay [1] is Trypanosoma cruzi. Put plainly: Antitrypanosomal activity against Trypanosoma cruzi Tulahuen 2 epimastigotes assessed as growth inhibition at 25 uM after 5 days relative to control. The format is functional. The following applies: Tulahuen 2, 120 h, read-out: GI. An outline of the steps: (§1)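 Epimastigotes grown axenically at 28 °C in BHI-tryptose + 5% FBS; a 10-day stationary culture was inoculated to 1 × 10⁶ cells/mL. Drug added from DMSO stock, final DMSO ≤0.4%, vehicle control. A600 read daily. PGI on day 5 corrects for day-0 absorbance, relative to control. […] Three independent experiments.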

Assay [2] has as its system Trypanosoma cruzi. In words: Antitrypanosomal activity against Trypanosoma cruzi Tulahuen 2 epimastigotes assessed as growth inhibition after 5 days. The format is functional. The conditions noted are these: Tulahuen 2, 120 h, read-out: ID50. An outline of the steps:
as §1

Consider `Cc1c(C(=O)NC(C)(C)C)[n+]([O-])c2cc(Cl)c(Cl)cc2[n+]1[O-]`, for which, in assay [1], the inhibition of growth at 25 µM worked out at 28%.
With `O=C(c1ccco1)c1c(C(F)(F)F)[n+]([O-])c2cc(F)c(F)cc2[n+]1[O-]`, the inhibition of growth at 25 µM in assay [1] worked out at 100%. Moreover, the IC50 in assay [2] stood at 2.5 µM.
As to `CCOC(=O)c1c(-c2ccccc2)[n+]([O-])c2ccccc2[n+]1[O-]`, in assay [1], the inhibition of growth at 25 µM was 29%.
Regarding `COc1ccc2c(c1)[n+]([O-])c(C(F)F)c(C(=O)c1ccccc1)[n+]2[O-]`, in assay [1], the inhibition of growth at 25 µM stood at 100%. Also, the IC50 in assay [2] stood at 10 µM.
Take `O=C(c1ccccc1)c1c(C(F)(F)F)[n+]([O-])c2cc(Cl)c(Cl)cc2[n+]1[O-]`: the inhibition of growth at 25 µM in assay [1] is 100%. For the same molecule, the IC50 in assay [2] is 2.4 µM.
For `Cc1ccc2c(c1)[n+]([O-])c(C(F)F)c(C(=O)c1ccccc1)[n+]2[O-]`, in that order: 50.8% and 25 µM.
For `Cc1cc2c(cc1C)[n+]([O-])c(C(F)(F)F)c(C(=O)c1ccccc1)[n+]2[O-]`, in that order: 72% and 1.4 µM.
`CCC(=O)c1c(C(F)(F)F)[n+]([O-])c2cc(F)c(F)cc2[n+]1[O-]`: in assay [1], the inhibition of growth at 25 µM was 100%. Further, the IC50 in assay [2] was 0.5 µM.
Consider `CC(C)C(=O)c1c(C(F)(F)F)[n+]([O-])c2cc(Cl)c(Cl)cc2[n+]1[O-]`, for which, in assay [1], the inhibition of growth at 25 µM is 100%. Moreover, the IC50 in assay [2] was found to be 1.4 µM.
For the molecule `Cc1cc2c(cc1C)[n+]([O-])c(Cc1ccccc1)c(C)[n+]2[O-]`, the inhibition of growth at 25 µM in assay [1] is 0%.
Take `COC(=O)c1c(C)[n+]([O-])c2cc(Cl)c(Cl)cc2[n+]1[O-]`: the inhibition of growth at 25 µM in assay [1] worked out at 66%.
With `CC(C)C(=O)c1c(C(F)(F)F)[n+]([O-])c2ccccc2[n+]1[O-]`, the inhibition of growth at 25 µM in assay [1] was found to be 100%. Further, the IC50 in assay [2] is more than 2.5 µM.
For `O=C(c1ccco1)c1c(C(F)(F)F)[n+]([O-])c2ccc(C(F)(F)F)cc2[n+]1[O-]`, in that order: 100% and 4.8 µM.
Take `O=C(c1ccccc1)c1c(C(F)F)[n+]([O-])c2cc(Cl)c(Cl)cc2[n+]1[O-]`: in assay [1], the inhibition of growth at 25 µM came out at 100%. In addition, the IC50 in assay [2] is 4.7 µM.
Consider `Cc1c(C(=O)c2ccccc2)[n+]([O-])c2cc(Cl)c(Cl)cc2[n+]1[O-]`, for which the inhibition of growth at 25 µM in assay [1] is 91%. For the same molecule, the IC50 in assay [2] turned out to be 11.8 µM.
Consider `Cc1c(Cc2ccccc2)[n+]([O-])c2cc(Cl)c(Cl)cc2[n+]1[O-]`, for which the inhibition of growth at 25 µM in assay [1] was 24%.
Regarding `O=C(c1ccccc1)c1c(C(F)F)[n+]([O-])c2ccccc2[n+]1[O-]`, the inhibition of growth at 25 µM in assay [1] was 35.8%.
For `CCOC(=O)c1c(-c2ccccc2)[n+]([O-])c2cc(OC)ccc2[n+]1[O-]`, in assay [1], the inhibition of growth at 25 µM is 0%.
Take `CC(=O)c1c(C)[n+]([O-])c2cc(Cl)c(Cl)cc2[n+]1[O-]`: the inhibition of growth at 25 µM in assay [1] was determined as 60%. In assay [2], the IC50 turned out to be 18.4 µM.
`O=C(c1ccco1)c1c(C(F)(F)F)[n+]([O-])c2cc(C(F)(F)F)ccc2[n+]1[O-]`: in assay [1], the inhibition of growth at 25 µM turned out to be 100%. For the same molecule, the IC50 in assay [2] was 5 µM.
Take `O=C(c1cccs1)c1c(C(F)(F)F)[n+]([O-])c2cc(F)c(F)cc2[n+]1[O-]`: in assay [1], the inhibition of growth at 25 µM worked out at 100%. Also, the IC50 in assay [2] worked out at 2.8 µM.
Regarding `O=C(c1ccccc1)c1nc2ccccc2nc1C(F)(F)F`, the inhibition of growth at 25 µM in assay [1] was 49%.
On the same count and under the same terms, in the case of `CCOC(=O)c1c(C)[n+]([O-])c2cc(C)c(C)cc2[n+]1[O-]` it was 1%.
For `Cc1ccc2c(c1)[n+]([O-])c(C(F)(F)F)c(C(=O)c1ccccc1)[n+]2[O-]`, the inhibition of growth at 25 µM in assay [1] was 99%. Besides, in assay [2], the IC50 is 1.3 µM.
`CCOC(=O)c1c(-c2ccccc2)[n+]([O-])c2cc(F)c(F)cc2[n+]1[O-]`: in assay [1], the inhibition of growth at 25 µM amounted to 100%. Moreover, in assay [2], the IC50 is 3.3 µM.
Turning to `O=C(c1ccccc1)c1c(C(F)(F)F)[n+]([O-])c2cc(Cl)ccc2[n+]1[O-]`, the inhibition of growth at 25 µM in assay [1] is 90%. Also, the IC50 in assay [2] stood at 3 µM.
For `O=C(c1ccccc1)c1c(C(F)F)[n+]([O-])c2cc(F)ccc2[n+]1[O-]`, in that order: 100% and 6.3 µM.
As to `Cc1cc2c(cc1C)[n+]([O-])c(C(=O)Nc1ccccc1C)c(C)[n+]2[O-]`, the inhibition of growth at 25 µM in assay [1] was 12%.
`Cc1cc2c(cc1C)[n+]([O-])c(C(=O)NC(C)(C)C)c(C)[n+]2[O-]`: in assay [1], the inhibition of growth at 25 µM was 0%.
Still for that read-out and setting: in the case of `Cc1ccccc1NC(=O)c1c(C)[n+]([O-])c2ccccc2[n+]1[O-]` it was 21%; in that of `Cc1c(C(=O)Nc2ccccc2)[n+]([O-])c2cc(Cl)c(Cl)cc2[n+]1[O-]`, 61%.
For the molecule `CCC(=O)c1c(C(F)(F)F)[n+]([O-])c2cc(Cl)c(Cl)cc2[n+]1[O-]`, the inhibition of growth at 25 µM in assay [1] was found to be 100%. The IC50 in assay [2] worked out at 0.78 µM.
As for `Cc1cc2c(cc1C)[n+]([O-])c(C(=O)c1ccccc1)c(C)[n+]2[O-]`, the inhibition of growth at 25 µM in assay [1] is 3%.
`Cc1c(C(=O)c2ccccc2)[n+]([O-])c2ccc(Cl)cc2[n+]1[O-]`: the inhibition of growth at 25 µM in assay [1] is 33%.
On the same count and under the same terms, in the case of `Cc1ccccc1NC(=O)c1c(C)[n+]([O-])c2cc(Cl)c(Cl)cc2[n+]1[O-]` it was 49%.
Take `CC(=O)c1c(C)[n+]([O-])c2ccccc2[n+]1[O-]` [MEQUINDOX]: the inhibition of growth at 25 µM in assay [1] worked out at 29%.
On to `Cc1c(Cc2ccccc2)[n+]([O-])c2ccccc2[n+]1[O-]`, for which the inhibition of growth at 25 µM in assay [1] came out at 0%.
`CCOC(=O)c1c(-c2ccccc2)[n+]([O-])c2cc(C)c(C)cc2[n+]1[O-]`: the inhibition of growth at 25 µM in assay [1] was 0%.
Take `Cc1c(Cc2ccccc2)[n+]([O-])c2ccc(Cl)cc2[n+]1[O-]`: the inhibition of growth at 25 µM in assay [1] stood at 0%.
Turning to `O=C(c1cccc2ccccc12)c1c(C(F)(F)F)[n+]([O-])c2cc(F)c(F)cc2[n+]1[O-]`, the inhibition of growth at 25 µM in assay [1] worked out at 100%. Also, the IC50 in assay [2] stood at 3.9 µM.
For the molecule `CC(=O)c1c(C)[n+]([O-])c2cc(C)c(C)cc2[n+]1[O-]`, the inhibition of growth at 25 µM in assay [1] is 2%.
With `O=C(c1ccccc1)c1c(C(F)F)[n+]([O-])c2cc(Cl)ccc2[n+]1[O-]`, in assay [1], the inhibition of growth at 25 µM was found to be 100%. The IC50 in assay [2] is 6.4 µM.
As for `CCOC(=O)c1c(C)[n+]([O-])c2cc(Cl)c(Cl)cc2[n+]1[O-]`, the inhibition of growth at 25 µM in assay [1] was 32%.
Same read-out and setting: with `Cc1ccc2c(c1)[n+]([O-])c(C)c(C(=O)c1ccccc1)[n+]2[O-]` the figure was 8%.
For `COc1ccc2c(c1)[n+]([O-])c(C(F)(F)F)c(C(=O)c1ccccc1)[n+]2[O-]`, the inhibition of growth at 25 µM in assay [1] worked out at 98%. Moreover, in assay [2], the IC50 was 3.5 µM.
`CCOC(=O)c1c(-c2ccccc2)[n+]([O-])c2cc(C)ccc2[n+]1[O-]`: the inhibition of growth at 25 µM in assay [1] was 13%.
As to `CC(C)(C)C(=O)c1nc2ccccc2nc1C(F)(F)F`, the inhibition of growth at 25 µM in assay [1] is 43%.
Take `Cc1c(C(=O)c2ccccc2)[n+]([O-])c2ccccc2[n+]1[O-]`: the inhibition of growth at 25 µM in assay [1] amounted to 19%.
Same read-out and setting: with `COC(=O)c1c(C)[n+]([O-])c2cc(C)c(C)cc2[n+]1[O-]` the figure was 10%; with `COc1ccc2c(c1)[n+]([O-])c(C)c(C(=O)c1ccccc1)[n+]2[O-]`, 9%; with `Cc1cc2c(cc1C)[n+]([O-])c(C(=O)Nc1ccccc1)c(C)[n+]2[O-]`, 16%.

The record behind these values is ChEMBL document CHEMBL1773052, “3-Trifluoromethylquinoxaline N,N'-dioxides as anti-trypanosomatid agents. Identification of optimal anti-T. cruzi agents and mechanism of action studies” (J Med Chem, 2011).
